Screening data: PubChem, several laboratories
FLuc stim CS: affects firefly luciferase, flagging false hits in luciferase stimulation screens; P08659; ATPlite luciferase biochemical, luminescence, 10 min; 0 = ATP-free wells, 1 = DMSO control; activation factor at 10 µM; 200,000 tested, under 10 active;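 active means luciferase activation factor, scaled between plate controls, of at least 2 with compound at 10 µM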
Target sequence (P08659 whole entry, looked up): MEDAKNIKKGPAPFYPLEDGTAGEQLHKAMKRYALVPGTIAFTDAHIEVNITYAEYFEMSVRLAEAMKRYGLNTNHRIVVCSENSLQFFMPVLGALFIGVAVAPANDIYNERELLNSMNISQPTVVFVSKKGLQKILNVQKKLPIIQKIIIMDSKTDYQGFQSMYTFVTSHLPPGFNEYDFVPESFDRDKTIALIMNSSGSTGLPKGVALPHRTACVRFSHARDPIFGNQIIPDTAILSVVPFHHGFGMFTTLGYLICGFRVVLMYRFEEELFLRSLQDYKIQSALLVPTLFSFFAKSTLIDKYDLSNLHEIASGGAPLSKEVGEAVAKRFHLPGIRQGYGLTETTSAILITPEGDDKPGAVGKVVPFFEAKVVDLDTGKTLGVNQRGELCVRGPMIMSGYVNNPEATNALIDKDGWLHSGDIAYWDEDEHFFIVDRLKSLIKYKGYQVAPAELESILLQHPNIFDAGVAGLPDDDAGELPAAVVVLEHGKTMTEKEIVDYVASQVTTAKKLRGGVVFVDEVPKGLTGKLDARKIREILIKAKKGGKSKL
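Material: Luciferase/luciferin reagent mix; Doses: test compounds dosed from 2 mM stocks in 100% DMSO; Schedule: 10 min incubation after luciferase reagent addition, room temperature; Measured by: luminescence from luciferase reaction; Read-out: luminescence gain marking luciferase activators.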
APP 5'UTR act: activates APP 5'UTR luciferase reporter; SH-SY5Y APP 5'UTR luciferase reporter, luminescence; zero percent = DMSO vehicle wells; activation, % at 2 µM; 1% of 190,000 active;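 active means activation above a set limit, based on mean plus 3 SD of controls, cut at about 140% in these data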
FLuc inh counter: Photinus pyralis luciferase inhibition counter-screen | P08659 | ATPLite firefly luciferase biochemical luminescence, 10 min | inhibition, % at 10 µM | 1.5% of 200,000 active | AID 1006;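 active means inhibition above about 50% when tested at 10 µM, limit read from the data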
NF-kB neuron act: raises NF-kB expression in human neuronal cells. fold change at 12.5 µM. AID 1239. 1.6% of 190,000 active. NF-kB reporter expression; stronger effect = higher value; in the data active means fold change above about 3.3
STAT1 activator: activators of IFN-gamma induced STAT1 signaling; NIH 3T3 STAT1-luciferase reporter, luminescence; 100% = IFN-gamma alone, no compound; activation (% of control), % at 5.5 µM; 2.6% of 200,000 active; AID 932;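 active means activation above the screen-wide mean activation plus 3 SD, cut at about 130% in these data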
STAT1 act conf: STAT1 activation, confirmation assay; AID 1262; shares compounds with STAT1 activator; 97% of 1,200 active; activation (% of control), % at 5.7 µM; NIH 3T3 STAT1-luciferase reporter, IFN-gamma potentiation, luminescence; 100% = IFN-gamma EC80 alone, no compound;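 active means activation above a set limit carried over from the earlier primary STAT1 screen, cut at about 140% in these data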
NFkB act STAT1ct: activates NF-kappaB, counter-screen to STAT1 activators; 43% of 1,200 active; HEK293T NF-kB luciferase reporter, TNF-alpha stimulated, luminescence; 100% = TNF-alpha with vehicle only; shares compounds with STAT1 activator; activation (% of control), % at 5.7 µM;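 active means activation above the mean of solvent-only control wells plus 3 SD, set per campaign, cut at about 130% in these data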;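 further: TNF-alpha given at a submaximal dose yielding about 80% of full reporter signal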
STAT3 act 2: counter-screen for STAT1 activators: human STAT3 activation; activation (% of control), % at 5.7 µM; 46% of 1,200 active; U3A cells STAT3-luciferase reporter, IL-6, luminescence; cells lack STAT1; 100 = IL-6 alone, no compound effect; shares compounds with STAT1 activator;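 active means activation above the solvent-only control well mean plus 3 SD, set per plate batch, cut at about 110% in these data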;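 further: higher means more STAT3 reporter activation so hits are non-selective activators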
Of the large screens only hits and unclear results are named; the others gave an inactive call (follow-up assays come after a bar, where shown). Most compounds without a hit are left out; they make up all but 4.1% or so of the library.

COc1ccc(C(=O)Nc2ccc(SC(F)F)cc2)cc1	APP 5'UTR act 164, STAT1 activator 164 | STAT1 act conf 182 | NFkB act STAT1ct 141 | STAT3 act 2 inactive
Cc1cccc(Nc2nc(-c3ccc4c(c3)OCCO4)cs2)c1	APP 5'UTR act 161.3, STAT1 activator 158.2 | STAT1 act conf 216.7 | NFkB act STAT1ct 143.7 | STAT3 act 2 inactive
CCn1c(C)nc2cc(C(=O)N/N=C/c3ccc(OC)cc3)ccc21	none
Cc1nc2ccc3nc(NC(=O)c4ccco4)sc3c2s1	STAT1 activator 163.8 (no result: FLuc stim CS, FLuc inh counter, NF-kB neuron act) | STAT1 act conf 169.6 | NFkB act STAT1ct inactive | STAT3 act 2 inactive
CN(C)C(=S)Nc1nc2ccccc2s1	NF-kB neuron act 9.1, STAT1 activator 164.8 | STAT1 act conf 169.8 | NFkB act STAT1ct 137.9 | STAT3 act 2 inactive
CCOC(=O)c1[nH]c(C)c(C(=O)Nc2ccccc2F)c1C	none
CCOC(=O)c1ccc2nc(NC(C)=O)sc2c1	STAT1 activator 160.6 | STAT1 act conf 167.9 | NFkB act STAT1ct inactive | STAT3 act 2 inactive
CCCc1nn(C)c(C(=O)Nc2ccccc2)c1Cl	APP 5'UTR act 155.9, STAT1 activator 170.4 | STAT1 act conf 199.3 | NFkB act STAT1ct inactive | STAT3 act 2 inactive
O=C1NC(Cc2c[nH]c3ccccc23)C(=O)N1Cc1ccc(CN2C(=O)NC(Cc3c[nH]c4ccccc34)C2=O)cc1 (stereo not drawn)	none
O=c1c2ccccc2nc(/C=C/c2ccc([N+](=O)[O-])o2)n1CCCO	STAT1 activator 151 | STAT1 act conf 167 | NFkB act STAT1ct 157 | STAT3 act 2 inactive
CN(C(=O)COC(=O)/C=C/c1ccc(S(=O)(=O)N2CCc3ccccc32)cc1)C1CCS(=O)(=O)C1 (stereo not drawn)	none
C/C(=N\OC(=O)NC1CCCCC1)c1sc(-c2ccccc2)nc1C	none
CC1=CC(C)(C)N2C(=O)C3(NCCc4c3[nH]c3ccccc43)c3cccc1c32 (stereo not drawn)	none
Cc1ccc(/C=[N+](\[O-])c2ccc(N(C)C)cc2)c2nsnc12	FLuc inh counter 72, STAT1 activator 162 (no result: NF-kB neuron act) | STAT1 act conf 199 | NFkB act STAT1ct 137 | STAT3 act 2 inactive
CC(C)(C)c1ccc(C(=O)Nc2ccc([N+](=O)[O-])cn2)cc1	STAT1 activator 151 | STAT1 act conf 213 | NFkB act STAT1ct 135 | STAT3 act 2 inactive
Oc1ccc(-c2csc(Nc3ncccn3)n2)c(O)c1	APP 5'UTR act 154.5, NF-kB neuron act 8.09, STAT1 activator 175.9 | STAT1 act conf 215.8 | NFkB act STAT1ct 144.4 | STAT3 act 2 inactive
CCOC(=O)c1ccc(Nc2cnc3ccccc3n2)cc1	APP 5'UTR act 136, NF-kB neuron act 5, STAT1 activator 171 | STAT1 act conf 194 | NFkB act STAT1ct 139 | STAT3 act 2 114
CCC(CC)NC(=O)Cc1ccccc1OC	none
CN1/C(=C\C(=O)c2cccs2)Sc2ccccc21	APP 5'UTR act 168, FLuc inh counter 82, NF-kB neuron act 7.5, STAT1 activator 169 | STAT1 act conf 222 | NFkB act STAT1ct inactive | STAT3 act 2 161
CCOC(=O)Cc1cc(=O)n2[nH]c(-c3ccccc3)cc2n1	none
COc1ccc2cc(CCNC(=O)c3cccs3)c(=O)[nH]c2c1	NF-kB neuron act 6.07, STAT1 activator 159.1 | STAT1 act conf 192.7 | NFkB act STAT1ct 140.3 | STAT3 act 2 inactive
CCOCC(=O)Nc1cc(C(=O)Nc2ccc(F)cc2)ccc1Cl	none
CN(C)c1cnn(-c2ccccc2)c(=O)c1Cl	none
Oc1ccc(N=Nc2n[nH]c(-c3ccccc3)n2)cc1	APP 5'UTR act 145.9, FLuc inh counter 58.6, NF-kB neuron act 6.3, STAT1 activator 172.2 | STAT1 act conf 184.5 | NFkB act STAT1ct inactive | STAT3 act 2 inactive
COCCNC(=O)c1ccc(-n2c(SCc3ccncc3)nc3ccccc3c2=O)cc1	none
CSc1nnc2c(n1)OC(c1ccccn1)N(C(C)=O)c1ccccc1-2 (stereo not drawn)	none
Cc1ccc(N(CC(=O)NC(C)(C)C)C(=O)CS(=O)CC(=O)Nc2ccc(F)cc2)cc1 (stereo not drawn)	none
Cc1ccc(C(=O)C(OC(=O)c2cnccn2)c2ccccc2)cc1 (stereo not drawn)	none
Cc1ccc(C(=O)COC(=O)c2ccc(O)cc2)cc1	APP 5'UTR act 148.7, NF-kB neuron act 6.22, STAT1 activator 152.7 | STAT1 act conf 169.6 | NFkB act STAT1ct inactive | STAT3 act 2 121.9
COC(=O)c1cccc(NC(N)=S)c1	none
O=C(O)c1ccc(N/N=C/c2ccc(F)c(F)c2)cc1	APP 5'UTR act 159.0, NF-kB neuron act 5.28, STAT1 activator 161.9 | STAT1 act conf 211.3 | NFkB act STAT1ct inactive | STAT3 act 2 128.6
CCSc1nnc2nc3[nH]c4c(C)cccc4c3nn12	STAT1 activator 151.0 | STAT1 act conf 148.6 | NFkB act STAT1ct inactive | STAT3 act 2 123.3
Cn1c(N)c(C(=O)Nc2ccc3ccccc3c2)sc1=S	APP 5'UTR act 143.4, STAT1 activator 172.3 | STAT1 act conf 203.5 | NFkB act STAT1ct inactive | STAT3 act 2 inactive
CCOC(=O)C(C)N1C(=O)S/C(=C/c2cc(C)n(-c3ccncc3)c2C)C1=O (stereo not drawn)	none
Cc1[nH]nc(SCC(=O)N2CCC(C)CC2)c1[N+](=O)[O-]	none
O=C(Nc1cccc(Cl)c1)NC1CC2CCC(C1)N2Cc1cccs1 (stereo not drawn)	none
CN1CCN(c2ccc(NC(=O)Cc3ccccc3)cc2)CC1	none (no result: APP 5'UTR act)
O=C(NC12CC3CC(CC(C3)C1)C2)c1ccc(-c2cccc(Cl)c2)o1	APP 5'UTR act 192, STAT1 activator 164 | STAT1 act conf 210 | NFkB act STAT1ct 143 | STAT3 act 2 128
Cc1occc1C(=O)Nc1ccc2ccccc2c1	APP 5'UTR act 164, NF-kB neuron act 9.3, STAT1 activator 156 | STAT1 act conf 207 | NFkB act STAT1ct inactive | STAT3 act 2 152
Cn1cc(Cl)c(C(=O)Nc2nc3ccc(Cl)cc3s2)n1	STAT1 activator 151.3 | STAT1 act conf 171.4 | NFkB act STAT1ct 137.6 | STAT3 act 2 inactive
CN(CCC1CCCCO1)C(=O)CCc1nnc(CCCCc2ccccc2)o1 (stereo not drawn)	none
Cc1[nH]n(-c2ccc([N+](=O)[O-])cc2)c(=O)c1C=NCCc1c(C)[nH]c2ccccc12	none
OCCCc1nc2ccccc2[nH]1	none
Cc1cc(C(=O)CSc2ncccn2)c(C)n1-c1cccc(F)c1	APP 5'UTR act 162.2, FLuc inh counter 53.8, STAT1 activator 172.4 | STAT1 act conf 191.3 | NFkB act STAT1ct inactive | STAT3 act 2 111.5
